From ChEMBL document CHEMBL1629526, “4-[1-(Substituted aryl/alkyl carbonyl)-benzoimidazol-2-yl]-benzenesulfonic acids: synthesis, antimicrobial activity, QSAR studies, and antiviral evaluation” (Eur J Med Chem, 2010)
Values after ≈ are worked out from the molar mass of the structure shown.

What was measured:
[1] = tested on: Influenza A virus; test: Antiviral activity against Influenza A H3N2 virus subtype infected in MDCK cells assessed as inhibition of virus induced cytopathicity by visual scoring of CPE; format: functional, organism-based
[2] = tested on: Felid alphaherpesvirus 1; test: Antiviral activity against Feline herpesvirus 1 infected in cat CRFK cells assessed as inhibition of virus induced cytopathicity after 2 to 4 days by MTS assay; format: functional, organism-based; conditions: Felid alphaherpesvirus 1, CRFK
[3] = Cytotoxicity against cat CRFK cells assessed as cell viability by MTS assay; format: cell-based, Felis catus; conditions: crfk
Outline: (§1)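 Uninfected cultures were run in parallel with the antiviral assays. Viability was read by colorimetric formazan MTS assay.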

[4] = tested on: Escherichia coli; test: Antimicrobial activity against Escherichia coli after 24 hrs by tube dilution method; format: functional
[5] = tested on: Influenza B virus; test: Antiviral activity against Influenza B virus infected in MDCK cells assessed as inhibition of virus induced cytopathicity after 2 to 4 days by MTS assay; format: functional, organism-based
[6] = tested on: HeLa; test: Cytotoxicity against human HeLa cells assessed as cell viability by MTS assay; format: cell-based; conditions: hela; outline: as §1
[7] = Cytotoxicity against human HeLa cells assessed as altered cell morphology; format: cell-based
Outline: (§2)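 Uninfected cell cultures run alongside the antiviral assays, exposed to serial compound dilutions and incubated at 37 °C for 2–4 days. Toxicity was scored microscopically and reported as the minimum cytotoxic concentration (MCC), the lowest concentration causing a detectable change in normal cell morphology.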

[8] = tested on: Feline coronavirus; test: Antiviral activity against Feline coronavirus infected in cat CRFK cells assessed as inhibition of virus induced cytopathicity after 2 to 4 days by MTS assay; format: functional, organism-based; conditions: Alphacoronavirus 1, CRFK
[9] = tested on: Bacillus subtilis; test: Antimicrobial activity against Bacillus subtilis after 24 hrs by tube dilution method; format: functional
Outline: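 Serial dilutions in double-strength nutrient broth (I.P.) with ciprofloxacin as reference, tube dilution, incubated 37 °C for 24 h. MIC is the lowest concentration that inhibited growth.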

[10] = Cytotoxicity against MDCK cells assessed as altered cell morphology; format: cell-based, Canis lupus familiaris; conditions: dog; outline: as §2
[11] = tested on: Aspergillus niger; test: Antimicrobial activity against Aspergillus niger after 7 days by tube dilution method; format: functional; conditions: 168 h
[12] = tested on: Vaccinia virus; test: Antiviral activity against Vaccinia virus infected in HEL cells assessed as inhibition of virus induced cytopathicity after 2 to 4 days by MTS assay; format: functional, organism-based; conditions: Orthopoxvirus vaccinia
[13] = tested on: Respiratory syncytial virus; test: Antiviral activity against Respiratory syncytial virus infected in human HeLa cells assessed as inhibition of virus induced cytopathicity after 2 to 4 days by MTS assay; format: functional, organism-based
[14] = tested on: Coxsackievirus B4; test: Antiviral activity against coxsackievirus B4 infected in human HeLa cells assessed as inhibition of virus induced cytopathicity after 2 to 4 days by MTS assay; format: functional, organism-based; conditions: Enterovirus B
[15] = tested on: Staphylococcus aureus; test: Antimicrobial activity against Staphylococcus aureus after 24 hrs by tube dilution method; format: functional
[16] = tested on: Vesicular stomatitis virus; test: Antiviral activity against Vesicular stomatitis virus infected in human HeLa cells assessed as inhibition of virus induced cytopathicity after 2 to 4 days by MTS assay; format: functional, organism-based
[17] = tested on: Vesicular stomatitis virus; test: Antiviral activity against Vesicular stomatitis virus infected in HEL cells assessed as inhibition of virus induced cytopathicity after 2 to 4 days by MTS assay; format: functional, organism-based
[18] = tested on: Sindbis virus; test: Antiviral activity against Sindbis virus infected in african green monkey Vero cells assessed as inhibition of virus induced cytopathicity after 2 to 4 days by MTS assay; format: functional, organism-based
[19] = tested on: Influenza B virus; test: Antiviral activity against Influenza B virus infected in MDCK cells assessed as inhibition of virus induced cytopathicity by visual scoring of CPE; format: functional, organism-based
[20] = tested on: MDCK; test: Cytotoxicity against MDCK cells assessed as cell viability by MTS assay; format: cell-based, Canis lupus familiaris; conditions: dog, mdck; outline: as §1
[21] = tested on: Vesicular stomatitis virus; test: Antiviral activity against Vesicular stomatitis virus infected in human HeLa cells assessed as inhibition of virus induced cytopathicity by visual scoring of CPE; format: functional, organism-based
[22] = Cytotoxicity against african green monkey Vero cells assessed as altered cell morphology; format: cell-based; conditions: chlorocebus sabaeus; outline: as §2
[23] = tested on: Mammalian orthoreovirus 1; test: Antiviral activity against Reovirus 1 virus infected in african green monkey Vero cells assessed as inhibition of virus induced cytopathicity after 2 to 4 days by MTS assay; format: functional, organism-based; conditions: Mammalian orthoreovirus 1, Vero
[24] = Cytotoxicity against human HEL cells assessed as altered cell morphology; format: cell-based; outline: as §2
[25] = tested on: Respiratory syncytial virus; test: Antiviral activity against Respiratory syncytial virus infected in human HeLa cells assessed as inhibition of virus induced cytopathicity by visual scoring of CPE; format: functional, organism-based
[26] = tested on: Human alphaherpesvirus 1; test: Antiviral activity against Herpes simplex virus 1 KOS infected in HEL cells assessed as inhibition of virus induced cytopathicity after 2 to 4 days by MTS assay; format: functional, organism-based; conditions: Human alphaherpesvirus 1, KOS
[27] = tested on: Human respirovirus 3; test: Antiviral activity against parainfluenza-3 virus infected in african green monkey Vero cells assessed as inhibition of virus induced cytopathicity after 2 to 4 days by MTS assay; format: functional, organism-based; conditions: Human respirovirus 3, Vero
[28] = tested on: Coxsackievirus B4; test: Antiviral activity against coxsackievirus B4 infected in human HeLa cells assessed as inhibition of virus induced cytopathicity by visual scoring of CPE; format: functional, organism-based; conditions: Enterovirus B
[29] = tested on: Punta Toro virus; test: Antiviral activity against Punta Toro virus infected in african green monkey Vero cells assessed as inhibition of virus induced cytopathicity after 2 to 4 days by MTS assay; format: functional, organism-based
[30] = tested on: Candida albicans; test: Antimicrobial activity against Candida albicans after 48 hrs by tube dilution method; format: functional
[31] = tested on: Coxsackievirus B4; test: Antiviral activity against Coxsackie virus B4 infected in african green monkey Vero cells assessed as inhibition of virus induced cytopathicity after 2 to 4 days by MTS assay; format: functional, organism-based; conditions: Enterovirus B
[32] = tested on: Influenza A virus; test: Antiviral activity against Influenza A H3N2 virus subtype infected in MDCK cells assessed as inhibition of virus induced cytopathicity after 2 to 4 days by MTS assay; format: functional, organism-based
[33] = tested on: Human alphaherpesvirus 2; test: Antiviral activity against Herpes simplex virus 2 G infected in HEL cells assessed as inhibition of virus induced cytopathicity after 2 to 4 days by MTS assay; format: functional, organism-based; conditions: Human alphaherpesvirus 2, strain G
[34] = tested on: Human alphaherpesvirus 1; test: Antiviral activity against thymidine kinase deficient acyclovir-resistant Herpes simplex virus 1 KOS infected in HEL cells assessed as inhibition of virus induced cytopathicity after 2 to 4 days by MTS assay; format: functional, organism-based; conditions: Human alphaherpesvirus 1, KOS

SMILES | EC50 [1] [µg/mL] | EC50 [2] [µg/mL] | CC50 [3] [µg/mL] | MBC [4] [µg/mL] | EC50 [5] [µg/mL] | CC50 [6] [µg/mL] | MCC [7] [µg/mL] | EC50 [8] [µg/mL] | MBC [9] [µg/mL] | MCC [10] [µg/mL] | MFC [11] [µg/mL] | EC50 [12] [µg/mL] | EC50 [13] [µg/mL] | EC50 [14] [µg/mL] | MBC [15] [µg/mL] | EC50 [16] [µg/mL] | EC50 [17] [µg/mL] | EC50 [18] [µg/mL] | EC50 [19] [µg/mL] | CC50 [20] [µg/mL] | also measured
C=C(C)C(=O)n1c(-c2ccc(S(=O)(=O)O)cc2)nc2ccccc21 | > 100 | > 100 | > 100 | 12.5 (≈ 36.5 µM) | > 100 | > 100 | > 100 | > 100 | 12.5 (≈ 36.5 µM) | > 100 | > 50 | > 100 | > 100 | > 100 | 6.25 (≈ 18.3 µM) | > 100 | > 100 | > 100 | > 100 | > 100 | EC50 [21]: > 100 µg/mL; MCC [22]: > 100 µg/mL; EC50 [23]: > 100 µg/mL; MCC [24]: > 100 µg/mL; EC50 [25]: > 100 µg/mL; EC50 [26]: > 100 µg/mL; EC50 [27]: > 100 µg/mL; EC50 [28]: > 100 µg/mL; EC50 [29]: > 100 µg/mL; MFC [30]: > 50 µg/mL; EC50 [31]: > 100 µg/mL; EC50 [32]: > 100 µg/mL; EC50 [33]: > 100 µg/mL; EC50 [34]: > 100 µg/mL
O=C(c1cccnc1)n1c(-c2ccc(S(=O)(=O)O)cc2)nc2ccccc21 | > 100 | > 100 | > 100 | 1.56 (≈ 4.11 µM) | > 100 | > 100 | > 100 | > 100 | > 50 | > 100 | > 50 | > 100 | > 100 | > 100 | 12.5 (≈ 32.9 µM) | > 100 | > 100 | > 100 | > 100 | > 100 | EC50 [21]: > 100 µg/mL; MCC [22]: > 100 µg/mL; EC50 [23]: > 100 µg/mL; MCC [24]: > 100 µg/mL; EC50 [25]: > 100 µg/mL; EC50 [26]: > 100 µg/mL; EC50 [27]: > 100 µg/mL; EC50 [28]: > 100 µg/mL; EC50 [29]: > 100 µg/mL; MFC [30]: > 50 µg/mL; EC50 [31]: > 100 µg/mL; EC50 [32]: > 100 µg/mL; EC50 [33]: > 100 µg/mL; EC50 [34]: > 100 µg/mL
